Test results published in ChEMBL document CHEMBL1152560, “Substituted 2-arylbenzothiazoles as kinase inhibitors: hit-to-lead optimization” (Bioorg Med Chem, 2009).

Experiments:
[1] = molecular target: T1, Ephrin type-B receptor 4 (Homo sapiens) (UniProt P54760); assay: Residual activity of EPHB4 at 10 uM by microplate scintillation counting
T1 sequence (whole entry): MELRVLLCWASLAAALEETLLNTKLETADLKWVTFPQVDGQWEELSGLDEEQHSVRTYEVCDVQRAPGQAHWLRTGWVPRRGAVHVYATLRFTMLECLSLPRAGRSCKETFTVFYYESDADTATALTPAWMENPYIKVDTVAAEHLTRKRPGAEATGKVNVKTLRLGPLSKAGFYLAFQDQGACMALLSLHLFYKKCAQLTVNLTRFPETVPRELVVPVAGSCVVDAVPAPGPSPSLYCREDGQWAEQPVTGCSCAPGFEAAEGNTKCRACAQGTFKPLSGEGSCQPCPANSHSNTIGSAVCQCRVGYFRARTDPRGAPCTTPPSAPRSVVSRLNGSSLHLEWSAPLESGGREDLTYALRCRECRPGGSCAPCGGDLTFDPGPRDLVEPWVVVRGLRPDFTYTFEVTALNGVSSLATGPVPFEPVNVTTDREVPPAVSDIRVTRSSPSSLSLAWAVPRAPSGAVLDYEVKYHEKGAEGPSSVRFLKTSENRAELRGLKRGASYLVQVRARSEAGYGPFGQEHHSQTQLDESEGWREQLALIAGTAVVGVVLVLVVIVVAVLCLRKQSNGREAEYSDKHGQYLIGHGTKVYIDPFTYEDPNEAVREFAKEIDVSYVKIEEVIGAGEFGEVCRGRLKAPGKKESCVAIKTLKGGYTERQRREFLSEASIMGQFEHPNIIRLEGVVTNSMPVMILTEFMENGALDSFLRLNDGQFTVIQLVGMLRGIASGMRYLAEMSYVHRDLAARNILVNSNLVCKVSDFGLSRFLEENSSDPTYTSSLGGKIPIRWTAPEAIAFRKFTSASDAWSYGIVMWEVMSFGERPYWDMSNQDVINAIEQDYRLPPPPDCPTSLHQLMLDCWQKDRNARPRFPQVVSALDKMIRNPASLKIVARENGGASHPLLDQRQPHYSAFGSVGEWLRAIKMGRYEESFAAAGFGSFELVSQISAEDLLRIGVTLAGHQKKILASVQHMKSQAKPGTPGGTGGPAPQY

[2] = molecular target: T2, Serine/threonine-protein kinase 17A (Homo sapiens) (UniProt Q9UEE5); assay: Residual activity of STK17A at 0.1 uM by microplate scintillation counting
T2 sequence (whole entry): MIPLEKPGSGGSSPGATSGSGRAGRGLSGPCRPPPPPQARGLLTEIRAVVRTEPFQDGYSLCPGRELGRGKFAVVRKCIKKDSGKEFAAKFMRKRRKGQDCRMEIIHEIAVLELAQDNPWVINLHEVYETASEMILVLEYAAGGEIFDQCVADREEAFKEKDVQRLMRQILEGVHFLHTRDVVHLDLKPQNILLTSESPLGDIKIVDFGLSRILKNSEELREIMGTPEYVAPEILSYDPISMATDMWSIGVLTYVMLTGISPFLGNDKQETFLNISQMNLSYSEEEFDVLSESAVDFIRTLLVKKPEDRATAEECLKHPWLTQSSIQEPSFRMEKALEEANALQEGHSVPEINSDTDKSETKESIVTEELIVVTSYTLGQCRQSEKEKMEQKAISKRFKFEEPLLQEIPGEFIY

[3] = molecular target: Platelet-derived growth factor receptor beta (Homo sapiens, UniProt P09619); assay: Inhibition of PDGFRbeta by microplate scintillation counting
Platelet-derived growth factor receptor beta, sequence (P09619 whole entry): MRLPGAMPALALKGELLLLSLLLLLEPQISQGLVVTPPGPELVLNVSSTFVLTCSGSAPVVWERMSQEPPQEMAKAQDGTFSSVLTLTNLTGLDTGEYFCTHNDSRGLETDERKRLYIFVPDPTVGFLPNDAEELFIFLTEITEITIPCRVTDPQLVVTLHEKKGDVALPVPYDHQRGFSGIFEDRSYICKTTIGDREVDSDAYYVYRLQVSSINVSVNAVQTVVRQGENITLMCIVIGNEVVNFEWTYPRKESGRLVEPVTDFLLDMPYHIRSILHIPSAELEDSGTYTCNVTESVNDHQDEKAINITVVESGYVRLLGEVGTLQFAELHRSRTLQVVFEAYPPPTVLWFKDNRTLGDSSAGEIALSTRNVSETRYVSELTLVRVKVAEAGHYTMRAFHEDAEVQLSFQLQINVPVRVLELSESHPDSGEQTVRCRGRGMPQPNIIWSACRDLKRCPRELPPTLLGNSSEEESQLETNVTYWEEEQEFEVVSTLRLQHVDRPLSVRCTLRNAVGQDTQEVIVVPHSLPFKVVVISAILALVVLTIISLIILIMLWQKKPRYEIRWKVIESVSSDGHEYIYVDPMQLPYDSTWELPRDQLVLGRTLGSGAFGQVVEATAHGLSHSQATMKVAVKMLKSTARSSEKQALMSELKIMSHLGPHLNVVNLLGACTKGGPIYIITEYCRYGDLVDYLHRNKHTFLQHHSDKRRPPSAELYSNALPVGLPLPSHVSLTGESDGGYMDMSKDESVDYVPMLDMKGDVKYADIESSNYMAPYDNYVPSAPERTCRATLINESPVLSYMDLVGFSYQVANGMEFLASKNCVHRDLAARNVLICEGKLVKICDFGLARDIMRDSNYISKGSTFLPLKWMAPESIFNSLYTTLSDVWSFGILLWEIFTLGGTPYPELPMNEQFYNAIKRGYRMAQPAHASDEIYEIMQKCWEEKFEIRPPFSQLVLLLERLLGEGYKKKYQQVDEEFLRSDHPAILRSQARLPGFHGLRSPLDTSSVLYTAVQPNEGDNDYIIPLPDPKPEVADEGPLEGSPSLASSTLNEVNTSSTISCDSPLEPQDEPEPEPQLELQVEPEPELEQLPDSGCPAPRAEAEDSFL
Method in brief: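 Substrates: tetra(LRRWSLG) for Aurora A/B; poly(Ala,Glu,Lys,Tyr)6:2:5:1 for PDGFRβ; poly(Glu,Tyr)4:1 for TIE2 and VEGFR2. Stopped with 2% H3PO4.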

[4] = molecular target: Fibroblast growth factor receptor 3 (Homo sapiens) (UniProt P22607); assay: Residual activity of FGFR3 at 10 uM by microplate scintillation counting
Fibroblast growth factor receptor 3 (Homo sapiens), sequence (P22607 23-806 limits assumed): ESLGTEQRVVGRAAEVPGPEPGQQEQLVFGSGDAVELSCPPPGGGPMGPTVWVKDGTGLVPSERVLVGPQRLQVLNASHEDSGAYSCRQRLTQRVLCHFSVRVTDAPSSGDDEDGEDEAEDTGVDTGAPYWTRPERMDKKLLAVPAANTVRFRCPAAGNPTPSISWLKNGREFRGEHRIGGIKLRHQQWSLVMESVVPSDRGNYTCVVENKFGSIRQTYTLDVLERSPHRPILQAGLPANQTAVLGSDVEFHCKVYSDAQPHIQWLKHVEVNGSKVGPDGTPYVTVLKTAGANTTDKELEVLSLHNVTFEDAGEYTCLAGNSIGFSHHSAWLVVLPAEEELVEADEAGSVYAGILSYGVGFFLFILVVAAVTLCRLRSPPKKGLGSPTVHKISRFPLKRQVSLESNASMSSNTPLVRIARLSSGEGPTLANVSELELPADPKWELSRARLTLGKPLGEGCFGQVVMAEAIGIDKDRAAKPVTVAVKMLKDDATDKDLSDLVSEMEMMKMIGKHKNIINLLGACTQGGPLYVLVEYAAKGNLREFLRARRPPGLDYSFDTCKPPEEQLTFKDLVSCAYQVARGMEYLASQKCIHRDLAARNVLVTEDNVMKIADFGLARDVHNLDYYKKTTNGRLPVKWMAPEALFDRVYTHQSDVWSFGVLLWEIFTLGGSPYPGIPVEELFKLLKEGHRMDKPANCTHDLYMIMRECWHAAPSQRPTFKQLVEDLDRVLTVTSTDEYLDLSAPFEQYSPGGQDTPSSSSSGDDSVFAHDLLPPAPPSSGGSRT

[5] = molecular target: Serine/threonine-protein kinase PLK2 (Homo sapiens) (UniProt Q9NYY3); assay: Residual activity of SNK at 1 uM by microplate scintillation counting
Serine/threonine-protein kinase PLK2 (Homo sapiens), sequence (Q9NYY3 whole entry, looked up): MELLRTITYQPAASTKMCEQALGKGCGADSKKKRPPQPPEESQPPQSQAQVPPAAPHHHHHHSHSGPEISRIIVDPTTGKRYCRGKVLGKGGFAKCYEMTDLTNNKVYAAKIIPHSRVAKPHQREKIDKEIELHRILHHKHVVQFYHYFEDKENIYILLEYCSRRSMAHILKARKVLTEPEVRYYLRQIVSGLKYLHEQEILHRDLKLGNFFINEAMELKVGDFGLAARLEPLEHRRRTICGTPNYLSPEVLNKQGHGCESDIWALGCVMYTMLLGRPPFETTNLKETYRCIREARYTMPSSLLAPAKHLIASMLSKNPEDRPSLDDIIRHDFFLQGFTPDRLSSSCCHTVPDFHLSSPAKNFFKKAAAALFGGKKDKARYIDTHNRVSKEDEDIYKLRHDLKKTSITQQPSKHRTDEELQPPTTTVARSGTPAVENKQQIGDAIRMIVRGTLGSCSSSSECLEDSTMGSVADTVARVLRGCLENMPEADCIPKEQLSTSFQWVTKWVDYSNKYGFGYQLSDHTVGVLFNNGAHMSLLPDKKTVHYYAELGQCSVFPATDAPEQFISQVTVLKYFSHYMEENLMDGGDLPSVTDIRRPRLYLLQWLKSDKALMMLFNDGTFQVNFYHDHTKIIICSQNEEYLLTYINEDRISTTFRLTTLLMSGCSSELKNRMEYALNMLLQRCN

[6] = molecular target: Serine/threonine-protein kinase PAK 3 (Homo sapiens) (UniProt O75914); assay: Residual activity of PAK3 at 1 uM by microplate scintillation counting
Serine/threonine-protein kinase PAK 3 (Homo sapiens), sequence (O75914 whole entry, looked up): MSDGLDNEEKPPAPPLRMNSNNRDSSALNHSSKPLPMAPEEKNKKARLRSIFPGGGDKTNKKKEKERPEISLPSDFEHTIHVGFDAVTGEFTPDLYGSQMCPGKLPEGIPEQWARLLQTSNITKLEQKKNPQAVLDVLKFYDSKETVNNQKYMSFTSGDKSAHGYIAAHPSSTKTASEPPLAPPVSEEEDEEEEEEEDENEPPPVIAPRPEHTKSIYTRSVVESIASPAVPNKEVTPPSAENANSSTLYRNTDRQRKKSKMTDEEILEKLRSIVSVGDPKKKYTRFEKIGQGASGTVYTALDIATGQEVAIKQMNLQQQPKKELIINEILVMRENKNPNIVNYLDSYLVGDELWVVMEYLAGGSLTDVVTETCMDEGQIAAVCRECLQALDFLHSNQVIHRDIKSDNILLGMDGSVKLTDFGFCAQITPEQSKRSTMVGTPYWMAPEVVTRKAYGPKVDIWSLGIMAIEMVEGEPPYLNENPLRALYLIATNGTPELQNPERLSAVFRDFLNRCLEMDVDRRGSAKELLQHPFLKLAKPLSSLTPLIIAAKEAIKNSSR

[7] = molecular target: T3, Serine/threonine-protein kinase Sgk3 (Homo sapiens) (UniProt Q96BR1); assay: Residual activity of SGK3 at 1 uM by microplate scintillation counting
T3 sequence (whole entry): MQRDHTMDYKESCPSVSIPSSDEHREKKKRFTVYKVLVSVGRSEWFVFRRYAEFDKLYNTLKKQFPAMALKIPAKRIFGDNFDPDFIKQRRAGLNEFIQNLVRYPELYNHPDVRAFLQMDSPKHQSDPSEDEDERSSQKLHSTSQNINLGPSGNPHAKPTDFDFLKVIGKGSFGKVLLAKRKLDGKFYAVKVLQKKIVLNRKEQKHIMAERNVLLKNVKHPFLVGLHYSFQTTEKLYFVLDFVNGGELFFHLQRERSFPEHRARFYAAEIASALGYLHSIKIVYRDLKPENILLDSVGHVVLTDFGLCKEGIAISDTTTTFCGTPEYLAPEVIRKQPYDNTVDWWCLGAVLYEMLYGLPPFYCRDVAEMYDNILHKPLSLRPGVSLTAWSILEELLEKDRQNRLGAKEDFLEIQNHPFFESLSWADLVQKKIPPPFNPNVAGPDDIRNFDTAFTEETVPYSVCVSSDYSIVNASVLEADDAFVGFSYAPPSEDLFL

[8] = molecular target: T4, Serine/threonine-protein kinase Chk1 (Homo sapiens) (UniProt O14757); assay: Residual activity of CHK1 at 0.1 uM by microplate scintillation counting
T4 sequence (whole entry): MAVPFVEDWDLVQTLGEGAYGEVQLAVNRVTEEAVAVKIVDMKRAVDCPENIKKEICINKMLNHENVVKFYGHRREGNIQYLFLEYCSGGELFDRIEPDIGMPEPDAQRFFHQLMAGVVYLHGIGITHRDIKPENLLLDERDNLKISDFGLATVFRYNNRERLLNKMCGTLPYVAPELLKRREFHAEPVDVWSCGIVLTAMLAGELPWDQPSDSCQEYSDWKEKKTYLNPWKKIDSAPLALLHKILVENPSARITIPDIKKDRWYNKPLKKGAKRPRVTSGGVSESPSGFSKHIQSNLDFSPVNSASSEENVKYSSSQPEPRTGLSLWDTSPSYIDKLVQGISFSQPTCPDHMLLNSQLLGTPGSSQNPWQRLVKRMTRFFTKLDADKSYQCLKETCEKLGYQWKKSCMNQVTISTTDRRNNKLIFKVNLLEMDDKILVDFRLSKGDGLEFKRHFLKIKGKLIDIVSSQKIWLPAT

[9] = molecular target: Fibroblast growth factor receptor 2 (Homo sapiens) (UniProt P21802); assay: Residual activity of FGFR2 at 10 uM by microplate scintillation counting
Fibroblast growth factor receptor 2 (Homo sapiens), sequence (P21802 22-821 limits assumed): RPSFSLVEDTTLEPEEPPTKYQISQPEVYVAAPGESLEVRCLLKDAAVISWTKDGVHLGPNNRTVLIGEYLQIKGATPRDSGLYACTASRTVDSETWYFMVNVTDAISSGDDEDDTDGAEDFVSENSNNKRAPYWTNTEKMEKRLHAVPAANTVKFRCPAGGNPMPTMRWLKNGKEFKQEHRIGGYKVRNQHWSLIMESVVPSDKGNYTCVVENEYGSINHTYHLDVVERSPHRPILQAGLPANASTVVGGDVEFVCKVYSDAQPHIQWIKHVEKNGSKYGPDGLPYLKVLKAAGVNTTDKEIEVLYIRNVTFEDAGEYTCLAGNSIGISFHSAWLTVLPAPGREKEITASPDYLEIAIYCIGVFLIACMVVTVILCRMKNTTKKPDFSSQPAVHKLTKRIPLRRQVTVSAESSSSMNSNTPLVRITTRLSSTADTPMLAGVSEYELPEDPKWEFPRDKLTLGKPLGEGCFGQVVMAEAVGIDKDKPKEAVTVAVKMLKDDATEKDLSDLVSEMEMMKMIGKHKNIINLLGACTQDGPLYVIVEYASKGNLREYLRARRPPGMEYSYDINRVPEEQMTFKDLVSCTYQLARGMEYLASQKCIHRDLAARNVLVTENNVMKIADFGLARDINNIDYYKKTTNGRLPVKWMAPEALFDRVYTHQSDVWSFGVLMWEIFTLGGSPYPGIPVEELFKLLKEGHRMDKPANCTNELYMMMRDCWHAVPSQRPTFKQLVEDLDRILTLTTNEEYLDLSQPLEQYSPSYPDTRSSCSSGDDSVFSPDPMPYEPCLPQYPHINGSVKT

[10] = molecular target: Hepatocyte growth factor receptor (Homo sapiens) (UniProt P08581); assay: Residual activity of MET at 1 uM by microplate scintillation counting
[11] = molecular target: Activin receptor type-1-like (Homo sapiens) (UniProt P37023); assay: Residual activity of ACV-RL1 at 10 uM by microplate scintillation counting
Activin receptor type-1-like (Homo sapiens), sequence (P37023 whole entry): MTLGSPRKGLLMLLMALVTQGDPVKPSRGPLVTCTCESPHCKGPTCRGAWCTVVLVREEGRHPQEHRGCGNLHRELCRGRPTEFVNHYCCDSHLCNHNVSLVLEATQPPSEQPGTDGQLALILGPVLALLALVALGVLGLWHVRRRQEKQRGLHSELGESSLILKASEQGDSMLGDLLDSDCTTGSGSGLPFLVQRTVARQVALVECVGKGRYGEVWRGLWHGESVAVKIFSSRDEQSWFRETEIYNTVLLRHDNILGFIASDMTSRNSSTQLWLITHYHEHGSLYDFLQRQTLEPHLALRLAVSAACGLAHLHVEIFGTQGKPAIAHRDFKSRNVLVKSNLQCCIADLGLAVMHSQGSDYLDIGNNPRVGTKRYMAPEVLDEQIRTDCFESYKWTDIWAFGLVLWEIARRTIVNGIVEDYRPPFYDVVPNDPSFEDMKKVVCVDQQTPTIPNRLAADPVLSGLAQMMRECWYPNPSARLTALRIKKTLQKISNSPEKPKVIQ

Row | residual activity [1] | residual activity [2] | IC50 [3] | residual activity [4] | residual activity [5] | residual activity [6] | residual activity [7] | residual activity [8] | residual activity [9] | residual activity [10] | residual activity [11] | Compound
1 | 122% | 66% | 7.7 µM | 169% | 86% | 101% | 110% | 94% | 113% | 74% | 87% | COc1cc2c(Oc3ccc(-c4nc5ccccc5s4)cc3)ncnc2cc1OCCCN1CCCC1
2 | 99% | 87% | 6.1 µM | 46% | 94% | 95% | 94% | 106% | 86% | 53% | 91% | COc1cc2c(Oc3ccc(-c4nc5ccccc5s4)cc3F)ncnc2cc1OCCCN1CCN(C)CC1
3 | 154% | 66% | 3.5 µM | 171% | 86% | 85% | 91% | 99% | 136% | 59% | 84% | COc1cc2c(Oc3ccc(-c4nc5ccccc5s4)cc3)ncnc2cc1OCCCN1CCN(C)CC1
